Results of several laboratories.
Protocols differ between the studies behind these lines.
Target: Homeodomain-interacting protein kinase 2 (HIPK2, Homo sapiens, UniProt Q9H2X6)

CC(C)(C)c1cc(C=C(C#N)C#N)cc(Br)c1O  remaining activity (enzyme activity, inhibitor; 0.5 µM): 110%
Cn1cc(-c2cc(F)cc(N3CCn4c(cc5c4CCCC5)C3=O)c2CO)cc(Nc2ccc(N3CCN(C4COC4)CC3)cn2)c1=O  inhibition (enzyme activity, inhibitor; 0.1 µM): 9%
O=c1[nH]c2ccccc2n1C1CCN(Cc2ccc(-c3[nH]c4cc5ncnc5cc4nc3-c3ccccc3)cc2)CC1  remaining signal (cell-free assay; 0.5 µM): 110%
Cc1nn(C)cc1-c1nc2c(N3CCN(Cc4ccc(Cl)cc4)CC3)c(Cl)cnc2[nH]1  remaining binding (binding, competition with immobilised ligand; 1 µM): 70%
N#CC1(c2ccccn2)CCN(Cc2cc(C(=O)O)c(=O)n3ccccc23)CC1  remaining binding (cell-free assay, competition with immobilised ligand; 1 µM): 66%
COc1ncccc1-c1cnn2ccc(N3CCN(C(=O)OC(C)C)CC3)nc12  remaining binding (binding, competition with immobilised ligand; 1 µM): 88%
Nc1ncc(-c2nc(N3CCOCC3)nc(N3CCOCC3)n2)c(C(F)F)n1  remaining binding (binding, competition with immobilised ligand; 10 µM): 59%
Cn1cc(-c2cccc(N3CCc4c(sc5c4CC(C)(C)C5)C3=O)c2CO)cc(Nc2ccncn2)c1=O  inhibition (enzyme activity, inhibitor; 1 µM): -4%
Cn1cncc1[C@@](O)(COc1ccc(C#N)cc1-c1ccc(OC(F)(F)F)cc1)c1ccc(C#N)cc1  remaining binding (cell-free assay, competition with immobilised ligand; 1 µM): 100%
